The results in this text go back to ChEMBL document CHEMBL1131126, “Naamidine A is an antagonist of the epidermal growth factor receptor and an in vivo active antitumor agent” (J Med Chem, 1998).

Structures are written as SMILES.

What all share (format): functional
The species entered for one test is Mus musculus. Nature of the test: Selectivity for EGF over insulin receptors. In outline: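 Ratio of insulin-stimulated IC50 to EGF-stimulated IC50, both from [3H]thymidine incorporation in EGF receptor-transfected NIH3T3 cells (1 h preincubation, 16 h mitogen stimulation, 1-h label).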
Test [1] relates to A-431. Put plainly: In vivo inhibitory activity against A431 tumor implanted in athymic mice at 25 mg/kg […]. As to conditions: Mus musculus. In outline: (§1)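 A431 squamous carcinoma cells (EGF receptor-overexpressing) implanted under the kidney capsule of athymic mice, N = 6 per group. Dosed once daily for 5 days starting the day after implantation. Tumor size assessed 7 days after implantation; result given as % inhibition of tumor growth, with deaths counted per group.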

The subject of test [2] is A-431. Nature of the test: In vivo inhibitory activity against A431 tumor implanted in athymic mice at 3.13 mg/kg […]. As to conditions: Mus musculus. In outline:
as §1

For test [3], the system named is A-431. Nature of the test: In vivo inhibitory activity against A431 tumor implanted in athymic mice at 50 mg/kg […]. As to conditions: Mus musculus. In outline:
as §1

The subject of test [4] is A-431. Put plainly: In vivo inhibitory activity against A431 tumor implanted in athymic mice at 12.5 mg/kg […]. As to conditions: Mus musculus. The method in brief:
as §1

Turning to `COc1ccc(Cc2cn(Cc3ccc(O)cc3)c(NC3=NC(=O)N(C)C3=O)n2)cc1`, the Selectivity in the test listed under Mus musculus came to 0.43.

On to `COc1ccc(Cc2nc(NC3=NC(=O)N(C)C3=O)n(C)c2Cc2ccc(O)cc2)cc1`, for which the inhibition in vivo (commonly the relative decrease from the control value, in per cent) at 25 mg/kg in the test on A-431 [1] came to 87.4%. In the test with A-431 [2], this compound returned an inhibition in vivo at 3.13 mg/kg of 35%. In addition, 50 mg/kg produced 96.4% inhibition in vivo in the test with A-431 [3]. Also, in the test filed under Mus musculus, the Selectivity came to 21. The compound further yielded an inhibition in vivo at 12.5 mg/kg with A-431 [4] of 52%.

The compound `COc1ccc(Cc2cn(Cc3ccc(OC)cc3)c(NC3=NC(=O)N(C)C3=O)n2)cc1` gave a Selectivity in the test filed under Mus musculus of 0.18.
